Screening results (PubChem)
In the library only some 1.8% were active in any assay of this set; here they are far more common.
HKDC1 inh: inhibitors of human hexokinase HKDC1; Q2TB90; recombinant HKDC1, G6PDH/diaphorase resazurin coupled fluorescence; AID 493160; inhibition, % at 20 µM; 340,000 compounds, 0.16% hits;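 active means inhibition above about 35% when tested at 20 µM, limit read from the data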
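Test system: recombinant HKDC1 (HK5) hexokinase enzyme, produced in-house / Doses: 20 µM test compound, 1% DMSO / Timing: 90 min, room temperature / Detection: G6PDH/diaphorase-coupled fluorescence, 1 mM NADP, 100 µM resazurin, 525/613 nm / Control set: DMSO wells with and without enzyme mix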
DNMT1 block: inhibitors of human DNMT1. P26358. DNMT1 molecular beacon, Hinp1I cleavage, fluorescence. inhibition (reported as % activation of signal), % at 10 µM. 360,000 compounds, 0.83% hits. AID 588458; in the data active means inhibition above about 50%
LMPTP inh: blocks human LMPTP phosphatase | P24666 | inhibition, % at 20 µM | 360,000 compounds, 0.22% hits | AID 651560 | recombinant LMPTP-A, OMFP fluorogenic substrate, fluorescence intensity;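 active means compounds that cut the enzyme signal by at least half of the control window in the single-dose screen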
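Assay system: LMPTP-A phosphatase enzyme | Input: 0.625 nM enzyme | Also added: Fluorogenic phosphatase substrate OMFP at 400 µM final | Compound dosing: One test concentration per compound, 20 µM, with 3% DMSO overall | Schedule: 50 min enzyme reaction at room temperature, protected from light | Signal: Fluorescence intensity | Benchmarks: no-enzyme and uninhibited controls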
STEP inh: STEP (human) phosphatase inhibition; P54829; recombinant STEP, OMFP fluorogenic substrate, fluorescence; inhibition, % at 20 µM; 360,000 compounds, 0.25% hits; AID 588621;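 active means inhibition at 20 µM, scaled per plate between control wells, above about 37%, limit read from the data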
Target sequence (P54829 whole entry, looked up): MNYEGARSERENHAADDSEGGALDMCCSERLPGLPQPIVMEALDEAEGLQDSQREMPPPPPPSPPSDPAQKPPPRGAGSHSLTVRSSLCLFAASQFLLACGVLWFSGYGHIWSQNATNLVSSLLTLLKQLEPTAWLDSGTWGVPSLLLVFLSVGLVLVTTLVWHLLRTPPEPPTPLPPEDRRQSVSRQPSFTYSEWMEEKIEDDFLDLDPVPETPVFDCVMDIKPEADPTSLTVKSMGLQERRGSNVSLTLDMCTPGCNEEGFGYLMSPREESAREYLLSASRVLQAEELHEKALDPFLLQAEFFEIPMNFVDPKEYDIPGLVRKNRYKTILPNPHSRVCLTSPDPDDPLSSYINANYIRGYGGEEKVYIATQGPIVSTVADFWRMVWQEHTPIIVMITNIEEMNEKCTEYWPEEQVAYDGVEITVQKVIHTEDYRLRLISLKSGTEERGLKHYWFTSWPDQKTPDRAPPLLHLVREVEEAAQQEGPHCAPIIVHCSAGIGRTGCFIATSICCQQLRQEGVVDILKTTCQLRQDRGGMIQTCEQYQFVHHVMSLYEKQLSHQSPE
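Material: STEP (striatal-enriched tyrosine phosphatase) enzyme, cell-free | Medium: 50 mM Bis-Tris pH 6.0 with 2.5 mM DTT and 0.005% Tween 20 | Read-out: Percent inhibition scaled to no-enzyme and uninhibited-enzyme controls, plate-pattern corrected | Signal: Fluorescence read at 480 nm ex / 540 nm em | Times: 20 min reaction, room temperature, in the dark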
Scp1 inh: inhibitors of human Scp-1 phosphatase | Recombinant Scp1, phosphopeptide, malachite green phosphate absorbance | 340,000 compounds, 0.88% hits | Q9GZU7 | AID 493091 | inhibition, % at 20 µM;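 active means inhibition above about 50% at 20 µM, limit read from the data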
Target sequence (Q9GZU7 76-261 limits assumed): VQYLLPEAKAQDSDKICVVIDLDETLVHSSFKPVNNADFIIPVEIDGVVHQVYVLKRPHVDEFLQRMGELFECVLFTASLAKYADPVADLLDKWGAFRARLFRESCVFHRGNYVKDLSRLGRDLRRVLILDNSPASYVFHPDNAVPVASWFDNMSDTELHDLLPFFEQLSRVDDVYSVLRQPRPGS
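Times: enzyme reaction 45 min at room temperature, colour 5 min, stabilisation 30 min. Material: SCP-1 catalytic fragment, aa 76-261. Medium: Acidic Tris acetate buffer with magnesium and detergent. Signal: colorimetric free-phosphate detection, absorbance 630 nm. Read-out basis: % inhibition of SCP-1 phosphate liberation. Reagent: Phosphorylated 17-residue peptide substrate.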
SUMO1 PPI mod: alters human SUMO1 binding to SIM partners | P63165 | inhibition, % at 20 µM | 360,000 compounds, 0.33% hits | SUMO1 binding to a labelled peptide, TR-FRET, 1 h; in the data active means inhibition above about 37%
Beacon interf DR: shows spectral interference in the DNMT1 beacon assay. shares compounds with DNMT1 block. molecular beacon fluorescence, spectral interference counter-screen. IC50, µM. 200 tested, under 10 active; call rule not given here
DNMT1 inh conf: DNMT1 inhibition confirmation, single concentration | AID 602385 | inhibition, % at 10 µM | shares compounds with DNMT1 block | DNMT1 molecular beacon HinP1I cleavage, fluorescence | 2,300 compounds, 8% hits;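 active means average inhibition of at least 30% in the single-concentration confirmation test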
Beacon interf: shows spectral interference in the DNMT1 beacon assay. shares compounds with DNMT1 block. DNMT1 molecular beacon spectral interference counterscreen, fluorescence 485/520. activation (fluorescence interference), % at 10 µM. 2,300 compounds, 1% hits. AID 602387;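 active means activation of at least 30% at 10 µM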;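 further: DNMT1 catalytic domain with a HinP1I cleavage step and a FAM/dabcyl DNA beacon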
Of the large screens only hits and unclear results are named; the others gave an inactive call (follow-up assays come after a bar, where shown).

c1ccc(OCCCCn2cnc3ccccc32)cc1	DNMT1 block 74 | DNMT1 inh conf inactive | Beacon interf inactive
CN(C)c1ccc2cc(S(=O)(=O)O)cc(O)c2c1	DNMT1 block 63, Scp1 inh 67 | DNMT1 inh conf inactive | Beacon interf inactive
CCCNC(=O)C1(C)CCN(C(=O)c2ccccc2OC)C1 (centres undefined)	none (no result: HKDC1 inh, Scp1 inh)
O=c1c2c3c(sc2[nH]c(=S)n1Cc1ccco1)CCC3	DNMT1 block 83, SUMO1 PPI mod 43 | DNMT1 inh conf inactive | Beacon interf inactive
CCOC(=O)C1CCCN(C(=O)c2cc(-c3ccncc3)nc3ccccc23)C1 (centres undefined)	none
NC(=O)CC[C@H](NC(=O)c1ccc(F)cc1)C(=O)OCC(=O)NCc1ccc(F)cc1	DNMT1 block 52 | DNMT1 inh conf inactive | Beacon interf inactive
CC(C)(C)C(=O)Nc1ccc(C(=O)CN2C(=O)NC3(CCOc4ccccc43)C2=O)cc1 (centres undefined)	none
COn1c(=O)c(-c2ccc(Cl)cc2)[n+]([O-])c2ccccc21	DNMT1 block 68 | DNMT1 inh conf inactive | Beacon interf inactive
Cc1ccc(NC(=O)COC(=O)c2cc(C)nc3ccccc23)c([N+](=O)[O-])c1	DNMT1 block 64 | DNMT1 inh conf inactive | Beacon interf inactive
Cc1cccc(NC(=O)CSc2nc3ccccc3nc2N2CCCC2)c1C	none
CCN(CC)Cc1cc(Oc2ccc(O)c(CN(CC)CC)c2)ccc1O	none (no result: HKDC1 inh, Scp1 inh)
COc1ccc(OC(F)(F)F)cc1CC1(C)C(=O)Nc2c(Cl)ccc(Cl)c21 (centres undefined)	none (no result: HKDC1 inh, Scp1 inh)
COc1ccc(NC(=O)NC2(C(=O)N3CCOCC3)CCCCC2)cc1	DNMT1 block 54 | DNMT1 inh conf inactive | Beacon interf inactive
CNC(=O)COC(=O)c1cc(-c2ccco2)nc2ccccc12	DNMT1 block 56, Scp1 inh 76 | DNMT1 inh conf inactive | Beacon interf inactive
Cc1ccc(C(=O)Nc2ccc(S(=O)(=O)N3CCN(C)CC3)cc2)cc1	DNMT1 block 67 | DNMT1 inh conf inactive | Beacon interf inactive
COc1ccc(C(=O)N2CCNC(=O)C2)cc1S(=O)(=O)Nc1ccc(Br)cc1	none
O=C(NCc1ccc2c(c1)OCO2)c1ccccc1Cl	none
CC(=O)Nc1ccc(-c2noc(-c3csc([C@@H]4C[C@H](O)[C@@H](CO)O4)n3)n2)cc1	none (no result: HKDC1 inh, Scp1 inh)
CC(=O)N1CCN(S(=O)(=O)c2cccc(C(=O)OCC(=O)NCc3ccccc3Cl)c2)CC1	none (no result: HKDC1 inh, Scp1 inh)
COC(=O)c1ccccc1NC(=O)c1cc2ncc(Br)cn2n1	DNMT1 block 68 | DNMT1 inh conf inactive | Beacon interf inactive
CCCC1Nc2ccc(C(=O)O)cc2C2C=CCC12 (centres undefined)	none
CCN(CC)C(=O)CC(c1cc(OC)c(OC)c(OC)c1)c1c(OC)cc(OC)c2c(-c3ccccc3)cc(=O)oc12 (centres undefined)	DNMT1 block 84, Scp1 inh 71 | DNMT1 inh conf inactive | Beacon interf inactive
CC(=O)Nc1ccc(C(=O)COC(=O)c2cc(C)oc2C)c(F)c1	none
COc1ccc(NC(=S)N2CCC(C(=O)c3ccc(C)cc3)CC2)cc1	DNMT1 block 81 | DNMT1 inh conf inactive | Beacon interf inactive
Cc1ccc(NS(=O)(=O)c2ccc(Br)cc2)nc1	none
COc1ccc(Cc2c(-c3ccco3)nc3ccc(Br)cn23)c(C)c1	DNMT1 block 102 (no result: HKDC1 inh, Scp1 inh) | DNMT1 inh conf inactive | Beacon interf inactive
COC(=O)c1cc2occc2n1Cc1nc(-c2ccccc2Cl)oc1C	DNMT1 block 86 | DNMT1 inh conf inactive | Beacon interf inactive
Cc1cc(NC(=O)c2cc3ncc(Br)cn3n2)no1	none
Cc1c(Cl)cccc1NC(=O)CNC(=O)C1CCN(C(=O)Nc2ccccc2)CC1	none
Cn1c(-c2cccc(OCc3ccccc3)c2)nc2c1c(=O)[nH]c(=O)n2Cc1ccccc1	DNMT1 block 57 | DNMT1 inh conf inactive | Beacon interf inactive
Cc1cc(C)cc(N2CN=c3s/c(=C\c4ccco4)c(=O)n3C2)c1	none
Nc1ncnc2c1ncn2C1CCCC(CO)O1 (centres undefined)	DNMT1 block 80 | DNMT1 inh conf inactive | Beacon interf inactive
Cc1ccccc1NC(=O)CN1CCN(Cc2ccccc2)CC1	DNMT1 block 79 | DNMT1 inh conf inactive | Beacon interf inactive
Fc1ccc(Nc2nc(-c3ccncc3)nc3ccccc23)cc1F	DNMT1 block 56 | DNMT1 inh conf inactive | Beacon interf inactive
Cc1ccc(Cl)cc1NC(=O)C1CCCCC1C(=O)O (centres undefined)	DNMT1 block 50 | DNMT1 inh conf inactive | Beacon interf inactive
COc1ccc(-c2sc3cc4c(cc3c2C#CC2(O)CCCCC2)OCO4)cc1	none
Cc1cc(C(=O)OCC(=O)Nc2ccccc2[N+](=O)[O-])c2ccccc2n1	none
CCC1S/C(=N/S(=O)(=O)c2ccc(N)cc2)NC1=O (centres undefined)	DNMT1 block 66 | DNMT1 inh conf inactive | Beacon interf inactive
CN(Cc1ccccc1)C(=O)[C@@H]1CCCN1C(=O)[C@@H]1CCCN1C(=O)c1cccs1	none (no result: HKDC1 inh, DNMT1 block, STEP inh, Scp1 inh)
N/C(=N\OC(=O)c1ccc2ccccc2c1)c1ccccc1Cl	none
CC(=O)Nc1ccc(S(=O)(=O)Nc2nc3ccccc3nc2Nc2ccc(C(=O)O)c(O)c2)cc1	DNMT1 block 77, Scp1 inh 87, SUMO1 PPI mod 57 | DNMT1 inh conf inactive | Beacon interf inactive
COc1ccccc1-c1oc2ccccc2c1C#CC1(N)CCCCC1	none
CN(c1ccc(C(=O)N2CCN(Cc3ccccc3)CC2)cc1)S(=O)(=O)c1ccc(Cl)cc1	none
CC(C)S(=O)(=O)C1=NSC2=NC(=O)/C(=C\c3ccc(-c4ccccc4)o3)C(=N)N21	none
Cc1nnc(Cc2ccco2)c2n[nH]c(C)c12	none (no result: HKDC1 inh, Scp1 inh)
COc1ccc2ccccc2c1C=NN1CCCCC1	none (no result: HKDC1 inh, Scp1 inh)
CC(/C=N/NC(=O)c1ccccc1C)=C\c1ccccc1	none
